Test results reported in ChEMBL document CHEMBL1127495, “A recombinant human stromelysin catalytic domain identifying tryptophan derivatives as human stromelysin inhibitors” (J Med Chem, 1994).

What was measured:
Stromelysin-1 [1] = target: T1, Stromelysin-1 (Homo sapiens, UniProt P08254); test: (§1) Inhibition of recombinant stromelysin catalytic domain (SCD)
In short: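 E. coli-expressed human stromelysin catalytic domain (Phe-100 to Pro-273), expressed without propeptide so needing no activation, at 100 nM (10 nM for the hydroxamate peptide). A405 read over 3 min at room temperature.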

Stromelysin-1 [2] = target: T1, Stromelysin-1; test: In vitro inhibition of recombinant stromelysin catalytic domain.
Stromelysin-1 [3] = target: T1, Stromelysin-1; test: as §1; remark: listed apart in the source
Stromelysin-1 [4] = target: T1, Stromelysin-1; test: Inhibition of full length stromelysin isolated from cultured human cells (FLS)
Stromelysin-1 [5] = target: T1, Stromelysin-1; test: Inhibition of full length stromelysin isolated from cultured human cells (FLS).

T1 sequence (P08254 whole entry, the tested form may be a part): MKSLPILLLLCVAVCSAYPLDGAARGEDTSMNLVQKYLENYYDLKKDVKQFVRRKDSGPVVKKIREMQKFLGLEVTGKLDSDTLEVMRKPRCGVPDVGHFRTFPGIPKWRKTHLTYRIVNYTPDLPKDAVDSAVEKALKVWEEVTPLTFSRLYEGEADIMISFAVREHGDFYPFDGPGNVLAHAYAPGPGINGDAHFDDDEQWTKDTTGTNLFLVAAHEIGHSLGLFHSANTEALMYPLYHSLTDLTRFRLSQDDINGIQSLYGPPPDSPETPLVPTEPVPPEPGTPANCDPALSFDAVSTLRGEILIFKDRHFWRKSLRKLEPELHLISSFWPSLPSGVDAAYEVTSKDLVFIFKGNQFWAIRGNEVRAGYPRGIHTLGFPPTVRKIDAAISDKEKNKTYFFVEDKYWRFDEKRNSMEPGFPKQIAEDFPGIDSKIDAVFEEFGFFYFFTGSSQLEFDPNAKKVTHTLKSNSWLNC

Compound	IC50 (Stromelysin-1 [2]) [µM]	Ki (Stromelysin-1 [3]) [µM]	further results
O=C(N[C@@H](Cc1c[nH]c2ccccc12)C(=O)O)c1ccccc1			IC50 (Stromelysin-1 [1]): < 500 µM
CC(=O)N[C@H](Cc1c[nH]c2ccccc12)C(=O)O			IC50 (Stromelysin-1 [1]): < 500 µM
CC(=O)N[C@H](Cc1ccc(O)cc1)C(=O)O	> 500		
O=C(N[C@@H](Cc1ccc(O)cc1)C(=O)O)OCc1ccccc1	24	20	Ki (Stromelysin-1 [4]): 18 µM; IC50 (Stromelysin-1 [5]): 22 µM
O=C(N[C@@H](Cc1c[nH]c2ccccc12)C(=O)ON1C(=O)CCC1=O)OCc1ccccc1	13	11	
O=C(N[C@H](Cc1c[nH]c2ccccc12)C(=O)O)OCC1c2ccccc2-c2ccccc21			IC50 (Stromelysin-1 [1]): < 500 µM
O=C(N[C@H](Cc1ccc(O)cc1)C(=O)O)OCc1ccccc1	432	356	Ki (Stromelysin-1 [4]): 377 µM; IC50 (Stromelysin-1 [5]): 450 µM
NC(=O)[C@H](Cc1c[nH]c2ccccc12)NC(=O)OCc1ccccc1			IC50 (Stromelysin-1 [1]): < 500 µM
Cc1cc(C)c(S(=O)(=O)n2cc(C[C@H](NC(=O)OC(C)(C)C)C(=O)O)c3ccccc32)c(C)c1	63	52	
CC(C)(C)OC(=O)N[C@@H](Cc1ccc(O)cc1)C(=O)O			IC50 (Stromelysin-1 [1]): < 500 µM
CC(C)(C)OC(=O)N[C@H](Cc1c[nH]c2ccccc12)C(=O)O			IC50 (Stromelysin-1 [1]): < 500 µM
CC(C)(C)OC(=O)N[C@@H](Cc1c[nH]c2ccccc12)C(=O)O	10	8	
NC(=O)[C@H](Cc1ccc(O)cc1)NC(=O)OCc1ccccc1	> 500		
CC(=O)N[C@@H](Cc1c[nH]c2ccccc12)C(=O)O [ACETYLTRYPTOPHAN]			IC50 (Stromelysin-1 [1]): < 500 µM
N[C@@H](Cc1c[nH]c2ccccc12)C(=O)O [TRYPTOPHAN]	> 500		

Second part, led by results:

IC50 (Stromelysin-1 [2]) [µM]	Ki (Stromelysin-1 [3]) [µM]	Compound	further results
500		O=C(N[C@@H](Cc1c[nH]c2ccccc12)C(=O)O)OCC1c2ccccc2-c2ccccc21	
> 500		CC(C)(C)OC(=O)N[C@H](Cc1ccc(O)cc1)C(=O)O	
145	120	O=C(/C=C/c1ccco1)N[C@@H](Cc1c[nH]c2ccccc12)C(=O)O	
34	28	CC(C)(C)OC(=O)N[C@@H](Cc1cn(C=O)c2ccccc12)C(=O)O	
> 500		O=C(N[C@H](Cc1ccccc1)C(=O)O)OCc1ccccc1	IC50 (Stromelysin-1 [5]): > 500 µM
> 500		NNC(=O)[C@H](Cc1ccc(O)cc1)NC(=O)OCc1ccccc1	
102	84	CC(C)(C)OC(=O)N[C@@H](Cc1c[nH]c2ccccc12)C(=O)ON1C(=O)CCC1=O	
40	33	O=C(N[C@@H](Cc1ccccc1)C(=O)O)OCc1ccccc1	Ki (Stromelysin-1 [4]): 83 µM; IC50 (Stromelysin-1 [5]): 99 µM
> 500		CC(=O)N[C@@H](Cc1ccc(O)cc1)C(=O)O [ACETYL TYROSINE]	
> 500		N[C@H](Cc1c[nH]c2ccccc12)C(=O)O [D-TRYPTOPHAN]	
